Experimental data from different studies.
Each line is one published result; the experiments were not run side by side.
rep main protease: Replicase polyprotein 1ab, main protease (rep, Severe acute respiratory syndrome coronavirus 2, UniProt P0DTD1)
rep methyltransferase: Replicase polyprotein 1ab, methyltransferase (rep, Severe acute respiratory syndrome coronavirus 2, UniProt P0DTD1)
FABP1: Fatty acid-binding protein, liver (FABP1, Homo sapiens, UniProt P07148)

Compound	target	observed	mode	technique	setting	endpoint	result
CC(=O)[C@@]1(O)CC[C@H]2[C@@H]3C[C@H](C)C4=CC(=O)C=C[C@]4(C)[C@@]3(F)[C@@H](O)C[C@@]21C	rep main protease	enzyme activity	inhibitor	–	–	IC50	60.6 µM
CC1CC(c2ccc(S(N)(=O)=O)cc2)=NN1c1ccc(C#N)c(Cl)c1 (centres unmarked)	rep methyltransferase	enzyme activity	inhibitor	–	–	IC50	> 100 µM
CN1C(=O)/C(=N\Nc2ncc(-c3cc4ccccc4oc3=O)s2)c2cc(Cl)ccc21	Alpha-glucosidase MAL12 (MAL12, Saccharomyces cerevisiae S288c, UniProt P53341)	enzyme activity	inhibitor	absorbance	–	IC50	112 µM
COc1ncc(-c2ccc3nccc(-c4ccnnc4)c3c2)cc1NS(=O)(=O)c1ccc(F)cc1F	rep methyltransferase	enzyme activity	inhibitor	–	–	IC50	~100 µM
COc1cc2c(cc1OC)CN(CCc1ccc(NC(=O)c3cccc4c(=O)c5cccc(OC)c5[nH]c34)cc1)CC2	Histamine H2 receptor (HRH2, Homo sapiens, UniProt P25021)	cell-free assay	–	–	–	Ki	1.1 µM
O=C(O)c1cc(O)c(O)c(O)c1	rep main protease	binding	–	MST	–	Kd	3.95 µM
CCNS(=O)(=O)C(F)(F)C(F)(F)C(F)(F)C(F)(F)C(F)(F)C(F)(F)C(F)(F)C(F)(F)F	FABP1	ligand displacement	–	fluorescence	–	Kd	16.6 µM
O=c1c(O)c(-c2ccc(O)cc2)oc2c(O)c(O)cc(O)c12	rep main protease	enzyme activity	inhibitor	–	with preincubation	IC50	< 10 µM
CC1(C)O[C@@H]2C[C@H]3[C@@H]4CCC5=CC(=O)C=C[C@]5(C)[C@H]4[C@@H](O)C[C@]3(C)[C@]2(C(=O)CO)O1	rep main protease	enzyme activity	inhibitor	–	–	IC50	71.4 µM
NS(=O)(=O)C(F)(F)C(F)(F)C(F)(F)C(F)(F)C(F)(F)C(F)(F)C(F)(F)C(F)(F)F	FABP1	ligand displacement	–	fluorescence	–	Kd	5.87 µM
CCOC(=O)c1ccc(OC(=O)CCCCCN=C(N)N)cc1	Kallikrein-12 (Homo sapiens, UniProt Q9UKR0)	enzyme activity	inhibitor	–	–	IC50	0.0357 µM
